According to ChEMBL document CHEMBL4257503, “N-Acetyl-3-aminopyrazoles block the non-canonical NF-kB cascade by selectively inhibiting NIK” (Medchemcomm, 2018):

What was measured:
[1] = molecular target: T1, Inhibitor of nuclear factor kappa-B kinase subunit alpha (Homo sapiens, UniProt O15111); assay: Inhibition of recombinant full length human His-tagged IKKalpha expressed in baculovirus expression system using ERLLDDRHDSGLDSMKDEE peptide as substrate measured after 60 mins by ADP-Glo kinase assay
T1 sequence (O15111 whole entry): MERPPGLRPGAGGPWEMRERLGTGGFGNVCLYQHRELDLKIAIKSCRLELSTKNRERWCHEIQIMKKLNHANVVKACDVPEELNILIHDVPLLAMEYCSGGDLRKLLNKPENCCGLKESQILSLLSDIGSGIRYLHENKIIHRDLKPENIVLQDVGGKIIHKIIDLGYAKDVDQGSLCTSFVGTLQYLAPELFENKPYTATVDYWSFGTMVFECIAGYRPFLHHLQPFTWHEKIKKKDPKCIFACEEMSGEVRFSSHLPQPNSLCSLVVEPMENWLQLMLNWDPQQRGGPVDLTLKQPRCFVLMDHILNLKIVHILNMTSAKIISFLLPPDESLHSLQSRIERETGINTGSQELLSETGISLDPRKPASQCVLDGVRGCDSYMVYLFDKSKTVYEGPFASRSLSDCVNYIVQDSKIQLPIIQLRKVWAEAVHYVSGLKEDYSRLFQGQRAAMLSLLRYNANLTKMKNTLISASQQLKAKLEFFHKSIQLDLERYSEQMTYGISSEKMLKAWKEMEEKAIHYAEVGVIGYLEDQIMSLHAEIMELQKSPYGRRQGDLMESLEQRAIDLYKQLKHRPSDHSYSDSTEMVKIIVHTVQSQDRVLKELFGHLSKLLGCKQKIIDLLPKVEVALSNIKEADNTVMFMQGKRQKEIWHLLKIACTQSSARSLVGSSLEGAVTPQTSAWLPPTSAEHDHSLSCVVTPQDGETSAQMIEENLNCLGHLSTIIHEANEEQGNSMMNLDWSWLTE
How it was run: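 Recombinant human IKKα, peptide substrate 100 µM, enzyme 8 ng/µL, ATP 1 µM in Tris-HCl pH 7.5 buffer with MgCl2, MnCl2, DTT, Na3VO4, BSA; 25°C, 60 min; ADP-Glo luminescence. Ten concentrations 0.005–100 µM; IC50 by nonlinear regression; means ± SD of three independent experiments.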

[2] = molecular target: T2, Inhibitor of nuclear factor kappa-B kinase subunit beta (Homo sapiens, UniProt O14920); assay: Inhibition of recombinant human full-length N-terminal GST-fused/His6-tagged IKKbeta (M1 to S756 residues) expressed in Sf9 insect cells using ERLLDDRHDSGLDSMKDEE peptide as substrate measured after 60 mins by ADP-Glo kinase assay
T2 sequence (O14920 whole entry): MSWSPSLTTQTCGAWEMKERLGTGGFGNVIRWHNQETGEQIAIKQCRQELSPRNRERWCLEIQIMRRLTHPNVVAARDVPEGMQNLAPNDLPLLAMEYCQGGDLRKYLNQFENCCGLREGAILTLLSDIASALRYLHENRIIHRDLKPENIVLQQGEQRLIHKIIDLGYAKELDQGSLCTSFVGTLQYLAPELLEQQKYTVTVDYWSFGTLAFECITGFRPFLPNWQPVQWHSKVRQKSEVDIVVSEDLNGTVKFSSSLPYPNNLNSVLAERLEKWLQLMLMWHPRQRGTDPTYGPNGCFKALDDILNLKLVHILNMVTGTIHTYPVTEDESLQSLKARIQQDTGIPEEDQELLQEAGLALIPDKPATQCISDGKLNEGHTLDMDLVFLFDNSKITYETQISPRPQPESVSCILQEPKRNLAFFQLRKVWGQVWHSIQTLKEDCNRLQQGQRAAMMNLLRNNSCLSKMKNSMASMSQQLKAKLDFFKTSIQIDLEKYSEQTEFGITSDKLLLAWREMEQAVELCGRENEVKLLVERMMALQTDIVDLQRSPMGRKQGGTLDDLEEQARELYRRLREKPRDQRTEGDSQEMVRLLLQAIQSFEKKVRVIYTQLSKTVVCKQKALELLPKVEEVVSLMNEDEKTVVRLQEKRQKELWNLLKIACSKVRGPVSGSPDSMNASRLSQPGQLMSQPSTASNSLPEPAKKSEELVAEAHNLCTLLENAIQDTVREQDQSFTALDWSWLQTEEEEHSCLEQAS

[3] = molecular target: T3, Inhibitor of nuclear factor kappa-B kinase subunit epsilon (Homo sapiens, UniProt Q14164); assay: Inhibition of recombinant human full-length N-terminal GST-fused/His6-tagged IKKepsilon (M1 to V716 residues) expressed in Sf9 insect cells using ERLLDDRHDSGLDSMKDEE peptide as substrate measured after 60 mins by ADP-Glo kinase assay
T3 sequence (Q14164 whole entry): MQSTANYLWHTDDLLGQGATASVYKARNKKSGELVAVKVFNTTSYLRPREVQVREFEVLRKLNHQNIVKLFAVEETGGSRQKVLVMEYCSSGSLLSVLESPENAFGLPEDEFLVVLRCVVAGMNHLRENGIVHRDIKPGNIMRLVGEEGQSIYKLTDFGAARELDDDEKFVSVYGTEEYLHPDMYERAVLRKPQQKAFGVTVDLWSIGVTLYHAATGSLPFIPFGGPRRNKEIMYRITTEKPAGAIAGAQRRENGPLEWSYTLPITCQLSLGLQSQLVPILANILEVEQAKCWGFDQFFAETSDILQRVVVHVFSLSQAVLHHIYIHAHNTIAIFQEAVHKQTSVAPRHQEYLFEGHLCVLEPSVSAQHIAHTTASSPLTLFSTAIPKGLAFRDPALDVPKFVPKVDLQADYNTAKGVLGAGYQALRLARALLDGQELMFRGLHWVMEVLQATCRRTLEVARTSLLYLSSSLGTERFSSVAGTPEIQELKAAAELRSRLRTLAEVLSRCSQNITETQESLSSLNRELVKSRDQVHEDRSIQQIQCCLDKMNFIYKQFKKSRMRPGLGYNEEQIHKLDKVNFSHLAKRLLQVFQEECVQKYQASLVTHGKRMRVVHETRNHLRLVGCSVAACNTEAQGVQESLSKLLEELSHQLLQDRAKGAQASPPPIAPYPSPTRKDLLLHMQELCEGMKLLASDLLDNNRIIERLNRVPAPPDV

[4] = molecular target: Mitogen-activated protein kinase kinase kinase 14 (Homo sapiens, UniProt Q99558); assay: Inhibition of recombinant human full-length N-terminal GST-fused/His6-tagged NIK (M1 to P947 residues) expressed in Sf9 insect cells using AKDVDQGSLCTSFVGTLQY peptide as substrate measured after 60 mins by ADP-Glo kinase assay
Sequence of Mitogen-activated protein kinase kinase kinase 14 (Q99558 whole entry, the tested form may be a part): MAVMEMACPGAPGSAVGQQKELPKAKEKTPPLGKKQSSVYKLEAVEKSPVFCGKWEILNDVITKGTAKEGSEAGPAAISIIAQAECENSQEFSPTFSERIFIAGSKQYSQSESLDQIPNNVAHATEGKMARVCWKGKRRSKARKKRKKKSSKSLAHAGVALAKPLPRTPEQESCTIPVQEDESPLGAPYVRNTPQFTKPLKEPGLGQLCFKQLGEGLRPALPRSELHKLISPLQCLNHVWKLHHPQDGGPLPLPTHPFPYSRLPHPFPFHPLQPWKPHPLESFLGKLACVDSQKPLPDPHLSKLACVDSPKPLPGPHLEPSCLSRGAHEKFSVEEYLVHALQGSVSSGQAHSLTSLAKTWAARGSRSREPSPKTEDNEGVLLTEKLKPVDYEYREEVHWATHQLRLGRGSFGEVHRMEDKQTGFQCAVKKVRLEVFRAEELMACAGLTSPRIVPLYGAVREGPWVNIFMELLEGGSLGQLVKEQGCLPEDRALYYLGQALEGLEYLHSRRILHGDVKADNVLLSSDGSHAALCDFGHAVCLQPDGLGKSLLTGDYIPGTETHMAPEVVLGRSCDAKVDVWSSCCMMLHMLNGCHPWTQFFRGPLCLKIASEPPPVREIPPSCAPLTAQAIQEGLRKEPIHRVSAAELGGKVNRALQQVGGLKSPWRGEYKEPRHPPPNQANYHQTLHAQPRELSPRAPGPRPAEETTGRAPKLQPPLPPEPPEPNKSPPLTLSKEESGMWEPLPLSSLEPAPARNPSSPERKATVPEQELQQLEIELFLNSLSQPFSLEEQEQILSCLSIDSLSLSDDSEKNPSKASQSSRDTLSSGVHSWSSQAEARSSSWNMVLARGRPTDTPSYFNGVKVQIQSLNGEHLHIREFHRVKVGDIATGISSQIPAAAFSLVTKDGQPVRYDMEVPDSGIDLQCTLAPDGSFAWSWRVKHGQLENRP

IC50 [1] | IC50 [2] | IC50 [3] | IC50 [4] | SMILES
> 100 µM | > 100 µM | > 100 µM | > 100 µM | Cc1c(-c2ccc(Cl)c(Cl)c2)c(N)nn1C(=O)C1CCC1
> 100 µM | > 100 µM | > 100 µM | > 100 µM | Cc1c(-c2ccc(Cl)c(Cl)c2)c(N)nn1C(=O)c1cccnc1
> 100 µM | > 100 µM | > 100 µM | > 100 µM | CC(=O)n1nc(N)c(-c2ccc(Cl)c(Cl)c2)c1C
> 100 µM | > 100 µM | > 100 µM | > 100 µM | Cc1nn(C(=O)C2CC2)c(N)c1-c1ccc(Cl)cc1
> 100 µM | > 100 µM | > 100 µM | > 100 µM | Cc1c(-c2ccc(Cl)c(Cl)c2)c(N)nn1C
> 100 µM | 50.9 µM | > 100 µM | > 100 µM | Cc1[nH]nc(N)c1-c1ccc(Cl)c(Cl)c1
> 100 µM | > 100 µM | > 100 µM | 41 µM | Cc1nn(C(=O)C2CCCC2)c(N)c1-c1ccc(Cl)c(Cl)c1
> 100 µM | > 100 µM | > 100 µM | > 100 µM | Cc1nn(C)c(N)c1-c1ccc(Cl)c(Cl)c1
> 100 µM | > 100 µM | > 100 µM | > 100 µM | CCNC(=O)n1nc(C)c(-c2ccc(Cl)c(Cl)c2)c1N
> 100 µM | > 100 µM | > 100 µM | > 100 µM | CCc1nn(C(C)=O)c(N)c1-c1ccc(Cl)c(Cl)c1
> 100 µM | > 100 µM | > 100 µM | > 100 µM | Cc1nn(C(=O)OC(C)(C)C)c(N)c1-c1ccc(Cl)c(Cl)c1
> 100 µM | > 100 µM | > 100 µM | 58.2 µM | Cc1nn(C(=O)c2ccncc2)c(N)c1-c1ccc(Cl)c(Cl)c1
> 100 µM | 75.7 µM | > 100 µM | > 100 µM | Cc1c(N)n[nH]c1-c1ccc(Cl)c(Cl)c1
> 100 µM | > 100 µM | > 100 µM | > 100 µM | CCCC(=O)n1nc(C)c(-c2ccc(Cl)c(Cl)c2)c1N
> 100 µM | > 100 µM | > 100 µM | > 100 µM | Cc1nn(C(=O)c2cccnc2)c(N)c1-c1ccc(Cl)c(Cl)c1

Further lines, the molecule ahead of its results:

SMILES | IC50 [1] | IC50 [2] | IC50 [3] | IC50 [4]
Cc1[nH]nc(NC(=O)c2ccccn2)c1-c1ccc(Cl)c(Cl)c1 | > 100 µM | > 100 µM | > 100 µM | > 100 µM
Cc1cccc(-c2c(N)n[nH]c2C)c1 | > 100 µM | > 100 µM | > 100 µM | > 100 µM
Cc1ccc(-c2c(N)n[nH]c2C)cc1 | > 100 µM | > 100 µM | > 100 µM | > 100 µM
Cc1ccc(-c2c(N)n[nH]c2C)cc1C | > 100 µM | > 100 µM | > 100 µM | > 100 µM
Cc1[nH]nc(N)c1-c1cccc(OC(F)(F)F)c1 | > 100 µM | > 100 µM | > 100 µM | > 100 µM
Cc1[nH]nc(N)c1-c1cccc(Br)c1 | > 100 µM | 88 µM | > 100 µM | > 100 µM
CC(=O)n1nc(N)c(Br)c1C | > 100 µM | 47.7 µM | > 100 µM | 12.5 µM
CC(=O)n1nc(C)c(-c2ccc(C)c(C)c2)c1N | > 100 µM | > 100 µM | > 100 µM | 39.6 µM
CC(=O)n1nc(C)c(-c2cccc(C(F)(F)F)c2)c1N | > 100 µM | > 100 µM | > 100 µM | > 100 µM
Cc1[nH]nc(N)c1-c1ccc2ccccc2c1 | > 100 µM | 42.8 µM | > 100 µM | > 100 µM
Cc1n[nH]c(N)c1-c1ccccc1 | > 100 µM | > 100 µM | > 100 µM | > 100 µM
Cc1[nH]nc(N)c1-c1ccc(Br)cc1 | 89.7 µM | 60.1 µM | > 100 µM | > 100 µM
Cc1[nH]nc(N)c1-c1ccc2c(c1)OCO2 | > 100 µM | > 100 µM | > 100 µM | > 100 µM
Cc1[nH]nc(N)c1-c1ccc(OCc2ccccc2)cc1 | > 100 µM | > 100 µM | 15.4 µM | > 100 µM
Cc1[nH]nc(N)c1-c1cccc(C(F)(F)F)c1 | > 100 µM | 22.4 µM | > 100 µM | > 100 µM
Cc1[nH]nc(N)c1-c1cccc(Cl)c1 | > 100 µM | > 100 µM | 93.4 µM | > 100 µM
CC(=O)n1nc(C)c(-c2ccc(Cl)cc2)c1N | > 100 µM | > 100 µM | > 100 µM | > 100 µM
Cc1[nH]nc(N)c1-c1cc(C(F)(F)F)cc(C(F)(F)F)c1 | > 100 µM | 22.9 µM | > 100 µM | > 100 µM
CC(=O)n1nc(C)c(-c2cccc(Cl)c2)c1N | > 100 µM | > 100 µM | > 100 µM | > 100 µM
Cc1[nH]nc(NC(=O)C(F)(F)F)c1-c1ccc(Cl)c(Cl)c1 | 34.9 µM | > 100 µM | > 100 µM | > 100 µM
CC(=O)n1nc(C)c(Br)c1N | > 100 µM | 13.6 µM | 22.9 µM | > 100 µM
